pEC50, pKi: −log10 of the molar value. Values belong to the compound of their own block, whether it stands above or below them.
How the values were obtained:
[1] = molecular target: Protease (Human immunodeficiency virus 1) (UniProt Q9YQ12); experiment: Inhibition of recombinant HIV1 protease at 50 nM
Procedure, shortened: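 Recombinant HIV-1 PR (2 μg/mL stock) was mixed with inhibitor (500 nM solution in DMSO) in MES–NaOH pH 5.5 buffer containing DTT, EDTA and 1 M NaCl. The reaction was started with substrate H-Lys-Ala-Arg-Val-Tyr-Phe(p-NO₂)-Glu-Ala-Nle-NH₂ (1.0 mM solution) and run 15 min at 37 °C, then stopped with 1M HCl. The cleaved N-terminal fragment was quantified by reversed-phase C18 HPLC.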

[2] = Cytotoxicity against rat L6 cells after 72 hrs by Alamar blue resazurin assay; assay type: cell-based; settings: read-out: TD50
[3] = tested on: Plasmodium falciparum; experiment: Antimalarial activity against chloroquine-sensitive Plasmodium falciparum NF54 in type O+ human erythrocytes after 48 hrs as reduced [3H]hypoxanthine uptake; assay type: functional, organism-based
Procedure, shortened: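 NF54 parasites grown in 2.4% O+ human erythrocyte suspension in RPMI 1640 with 25 mM HEPES, 27 mM NaHCO3, 10% heat-inactivated O+ human serum, under 3% O2/4% CO2/93% N2. Compounds serially diluted in 0.2% DMSO medium, incubated with culture 48 h, then 0.6 μCi [3H]hypoxanthine added for 20 h. Harvested on glass filters, scintillation counted. IC50 from dose-response curves.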

[4] = molecular target: Plasmepsin II (Plasmodium falciparum, UniProt P46925); experiment: Inhibition of Plasmodium falciparum plasmepsin-2
Procedure, shortened: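 Plm II (400 nM) hydrolysis of chromogenic substrate H-Ala-Leu-Glu-Arg-Thr-Phe-Phe(p-NO2)-Ser-Phe-Pro-Thr-OH (163 μM) in 10 mM sodium formate pH 4.0, 2% DMSO, 25 °C, with increasing inhibitor. Rates fitted to tight-binding competitive inhibition equations for Ki.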

Sequence of Protease (Human immunodeficiency virus 1) (Q9YQ12 as listed by the source): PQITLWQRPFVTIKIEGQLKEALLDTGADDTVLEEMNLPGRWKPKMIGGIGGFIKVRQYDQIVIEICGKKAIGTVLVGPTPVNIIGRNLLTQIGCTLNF
Sequence of Plasmepsin II (P46925 whole entry): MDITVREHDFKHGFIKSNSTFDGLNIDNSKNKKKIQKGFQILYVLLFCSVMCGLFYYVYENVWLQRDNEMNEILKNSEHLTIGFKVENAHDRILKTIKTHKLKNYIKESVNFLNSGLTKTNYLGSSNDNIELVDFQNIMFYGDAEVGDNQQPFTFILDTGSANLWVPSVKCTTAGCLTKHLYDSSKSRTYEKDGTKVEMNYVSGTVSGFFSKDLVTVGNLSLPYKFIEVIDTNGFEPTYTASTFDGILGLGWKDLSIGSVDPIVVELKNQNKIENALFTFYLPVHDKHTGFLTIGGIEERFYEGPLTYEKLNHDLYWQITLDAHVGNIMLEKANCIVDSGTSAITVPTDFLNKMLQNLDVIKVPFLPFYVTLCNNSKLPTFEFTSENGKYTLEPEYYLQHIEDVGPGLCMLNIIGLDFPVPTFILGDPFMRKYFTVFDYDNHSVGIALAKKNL

SMILES: CNc1cc(C)c(OCC(=O)N[C@@H](Cc2ccccc2)[C@H](O)C(=O)N2CSC(C)(C)[C@H]2C(=O)N[C@H]2c3ccccc3C[C@H]2O)c(C)c1
- inhibition [1]: 91%
- CC50 at 72 h [2]: > 120000 nM
- pEC50 [3]: 6.35
- pKi [4]: 7.60

SMILES: COc1cccc(OCC(=O)N[C@@H](Cc2ccccc2)[C@H](O)C(=O)N2CSC(C)(C)[C@H]2C(=O)N[C@H]2c3ccccc3C[C@H]2O)c1
- inhibition [1]: 10%
- pEC50 [3]: < 5.10
- pKi [4]: 8.40

SMILES: CC1(C)SCN(C(=O)[C@@H](O)[C@H](Cc2ccccc2)NC(=O)COc2c(F)cccc2F)[C@@H]1C(=O)N[C@H]1c2ccccc2C[C@H]1O
- inhibition [1]: 58%
- CC50 at 72 h [2]: 55000 nM
- pEC50 [3]: 5.48
- pKi [4]: 7.85

- inhibition [1]: 0%
- pEC50 [3]: 5.54
- pKi [4]: 7.64
SMILES: CC(C)c1cccc(C(C)C)c1OCC(=O)N[C@@H](Cc1ccccc1)[C@H](O)C(=O)N1CSC(C)(C)[C@H]1C(=O)N[C@H]1c2ccccc2C[C@H]1O
- CC50 at 72 h [2]: 6300 nM

SMILES: Cc1cc(N)cc(C)c1OCC(=O)N[C@@H](Cc1ccccc1)[C@H](O)C(=O)N1CSC(C)(C)[C@H]1C(=O)N[C@H]1c2ccccc2C[C@H]1O
- inhibition [1]: 96%
- pKi [4]: 7.64

SMILES: Cc1ccccc1OCC(=O)N[C@@H](Cc1ccccc1)[C@H](O)C(=O)N1CSC(C)(C)[C@H]1C(=O)N[C@H]1c2ccccc2C[C@H]1O
- inhibition [1]: 72%
- pKi [4]: 6.84

SMILES: CC1(C)SCN(C(=O)[C@@H](O)[C@H](Cc2ccccc2)NC(=O)COc2cccc(N)c2)[C@@H]1C(=O)N[C@H]1c2ccccc2C[C@H]1O
- inhibition [1]: 29%
- pEC50 [3]: < 5.10
- pKi [4]: 7.54

SMILES: CC1(C)SCN(C(=O)[C@@H](O)[C@H](Cc2ccccc2)NC(=O)COc2ccc(N)cc2)[C@@H]1C(=O)N[C@H]1c2ccccc2C[C@H]1O
- inhibition [1]: 27%
- pEC50 [3]: < 5.10
- pKi [4]: 7.55

SMILES: CC1(C)SCN(C(=O)[C@@H](O)[C@H](Cc2ccccc2)NC(=O)COc2ccccc2[N+](=O)[O-])[C@@H]1C(=O)N[C@H]1c2ccccc2C[C@H]1O
- inhibition [1]: 9%
- pKi [4]: 7.26

SMILES: CC1(C)SCN(C(=O)[C@@H](O)[C@H](Cc2ccccc2)NC(=O)COc2ccc(O)cc2)[C@@H]1C(=O)N[C@H]1c2ccccc2C[C@H]1O
- inhibition [1]: 31%
- pEC50 [3]: < 5.10
- pKi [4]: 8.00

SMILES: Cc1ccc(OCC(=O)N[C@@H](Cc2ccccc2)[C@H](O)C(=O)N2CSC(C)(C)[C@H]2C(=O)N[C@H]2c3ccccc3C[C@H]2O)cc1
- inhibition [1]: 27%
- pEC50 [3]: < 5.10
- pKi [4]: 7.26

SMILES: CCCCNc1cc(C)c(OCC(=O)N[C@@H](Cc2ccccc2)[C@H](O)C(=O)N2CSC(C)(C)[C@H]2C(=O)N[C@H]2c3ccccc3C[C@H]2O)c(C)c1
- inhibition [1]: 85%
- CC50 at 72 h [2]: 22000 nM
- pEC50 [3]: 6.27
- pKi [4]: 7.52

SMILES: CC1(C)SCN(C(=O)[C@@H](O)[C@H](Cc2ccccc2)NC(=O)COc2cccc(O)c2)[C@@H]1C(=O)N[C@H]1c2ccccc2C[C@H]1O
- inhibition [1]: 13%
- pEC50 [3]: < 5.10
- pKi [4]: 8.00

SMILES: Cc1cc(NCc2ccccn2)cc(C)c1OCC(=O)N[C@@H](Cc1ccccc1)[C@H](O)C(=O)N1CSC(C)(C)[C@H]1C(=O)N[C@H]1c2ccccc2C[C@H]1O
- inhibition [1]: 91%
- CC50 at 72 h [2]: > 120000 nM
- pEC50 [3]: 6.52
- pKi [4]: 8.00

SMILES: Cc1cc(NCc2ccncc2)cc(C)c1OCC(=O)N[C@@H](Cc1ccccc1)[C@H](O)C(=O)N1CSC(C)(C)[C@H]1C(=O)N[C@H]1c2ccccc2C[C@H]1O
- inhibition [1]: 91%
- CC50 at 72 h [2]: > 120000 nM
- pEC50 [3]: 6.31
- pKi [4]: 8.22

SMILES: Cc1cc(NCc2cccnc2)cc(C)c1OCC(=O)N[C@@H](Cc1ccccc1)[C@H](O)C(=O)N1CSC(C)(C)[C@H]1C(=O)N[C@H]1c2ccccc2C[C@H]1O
- inhibition [1]: 91%
- CC50 at 72 h [2]: > 120000 nM
- pEC50 [3]: 6.30
- pKi [4]: 7.68

SMILES: CC1(C)SCN(C(=O)[C@@H](O)[C@H](Cc2ccccc2)NC(=O)COc2c(Cl)cccc2Cl)[C@@H]1C(=O)N[C@H]1c2ccccc2C[C@H]1O
- inhibition [1]: 95%
- pEC50 [3]: 5.28
- pKi [4]: 7.41

SMILES: CCCCCNc1cc(C)c(OCC(=O)N[C@@H](Cc2ccccc2)[C@H](O)C(=O)N2CSC(C)(C)[C@H]2C(=O)N[C@H]2c3ccccc3C[C@H]2O)c(C)c1
- inhibition [1]: 78%
- CC50 at 72 h [2]: 12000 nM
- pEC50 [3]: 6.37
- pKi [4]: 7.59

SMILES: COc1cccc(OC)c1OCC(=O)N[C@@H](Cc1ccccc1)[C@H](O)C(=O)N1CSC(C)(C)[C@H]1C(=O)N[C@H]1c2ccccc2C[C@H]1O
- inhibition [1]: 54%
- pKi [4]: 6.11

SMILES: CCNc1cc(C)c(OCC(=O)N[C@@H](Cc2ccccc2)[C@H](O)C(=O)N2CSC(C)(C)[C@H]2C(=O)N[C@H]2c3ccccc3C[C@H]2O)c(C)c1
- inhibition [1]: 84%
- CC50 at 72 h [2]: 64000 nM
- pEC50 [3]: 6.14
- pKi [4]: 8.15

SMILES: CC1(C)SCN(C(=O)[C@@H](O)[C@H](Cc2ccccc2)NC(=O)COc2cccc([N+](=O)[O-])c2)[C@@H]1C(=O)N[C@H]1c2ccccc2C[C@H]1O
- inhibition [1]: 12%
- CC50 at 72 h [2]: 58000 nM
- pEC50 [3]: 5.55
- pKi [4]: 7.42

SMILES: Cc1cc(O)cc(C)c1OCC(=O)N[C@@H](Cc1ccccc1)[C@H](O)C(=O)N1CSC(C)(C)[C@H]1C(=O)N[C@H]1c2ccccc2C[C@H]1O
- inhibition [1]: 98%
- pEC50 [3]: 5.48
- pKi [4]: 8.30

SMILES: Cc1cc(N(C)C)cc(C)c1OCC(=O)N[C@@H](Cc1ccccc1)[C@H](O)C(=O)N1CSC(C)(C)[C@H]1C(=O)N[C@H]1c2ccccc2C[C@H]1O
- inhibition [1]: 86%
- CC50 at 72 h [2]: 45000 nM
- pEC50 [3]: 5.92
- pKi [4]: 7.68

SMILES: Cc1cccc(C)c1OCC(=O)N[C@@H](Cc1ccccc1)[C@H](O)C(=O)N1CSC(C)(C)[C@H]1C(=O)N[C@H]1c2ccccc2C[C@H]1O
- inhibition [1]: 98%

SMILES: CC1(C)SCN(C(=O)[C@@H](O)[C@H](Cc2ccccc2)NC(=O)COc2ccccc2O)[C@@H]1C(=O)N[C@H]1c2ccccc2C[C@H]1O
- inhibition [1]: 34%
- pKi [4]: 6.95

SMILES: CC1(C)SCN(C(=O)[C@@H](O)[C@H](Cc2ccccc2)NC(=O)COc2ccc([N+](=O)[O-])cc2)[C@@H]1C(=O)N[C@H]1c2ccccc2C[C@H]1O
- inhibition [1]: 53%
- CC50 at 72 h [2]: 63000 nM
- pEC50 [3]: 5.38
- pKi [4]: 7.60

SMILES: CC1(C)SCN(C(=O)[C@@H](O)[C@H](Cc2ccccc2)NC(=O)COc2ccccc2CO)[C@@H]1C(=O)N[C@H]1c2ccccc2C[C@H]1O
- inhibition [1]: 61%
- pKi [4]: 6.88

SMILES: COc1ccc(OCC(=O)N[C@@H](Cc2ccccc2)[C@H](O)C(=O)N2CSC(C)(C)[C@H]2C(=O)N[C@H]2c3ccccc3C[C@H]2O)cc1
- inhibition [1]: 38%
- pKi [4]: 6.32

SMILES: Cc1cccc(OCC(=O)N[C@@H](Cc2ccccc2)[C@H](O)C(=O)N2CSC(C)(C)[C@H]2C(=O)N[C@H]2c3ccccc3C[C@H]2O)c1
- inhibition [1]: 13%
- pEC50 [3]: < 5.10
- pKi [4]: 7.38

SMILES: COc1ccccc1OCC(=O)N[C@@H](Cc1ccccc1)[C@H](O)C(=O)N1CSC(C)(C)[C@H]1C(=O)N[C@H]1c2ccccc2C[C@H]1O
- inhibition [1]: 27%
- pKi [4]: 6.82

SMILES: Cc1cc(F)cc(C)c1OCC(=O)N[C@@H](Cc1ccccc1)[C@H](O)C(=O)N1CSC(C)(C)[C@H]1C(=O)N[C@H]1c2ccccc2C[C@H]1O
- inhibition [1]: 87%
- CC50 at 72 h [2]: 29000 nM
- pEC50 [3]: 5.85
- pKi [4]: 7.72

SMILES: CC1(C)SCN(C(=O)[C@@H](O)[C@H](Cc2ccccc2)NC(=O)COc2ccccc2N)[C@@H]1C(=O)N[C@H]1c2ccccc2C[C@H]1O
- inhibition [1]: 62%
- pKi [4]: 6.90

SMILES: CC1(C)SCN(C(=O)[C@@H](O)[C@H](Cc2ccccc2)NC(=O)COc2ccc(CO)cc2)[C@@H]1C(=O)N[C@H]1c2ccccc2C[C@H]1O
- inhibition [1]: 37%
- CC50 at 72 h [2]: > 120000 nM
- pEC50 [3]: 5.96
- pKi [4]: 8.00

SMILES: CC1(C)SCN(C(=O)[C@@H](O)[C@H](Cc2ccccc2)NC(=O)COc2cccc(CO)c2)[C@@H]1C(=O)N[C@H]1c2ccccc2C[C@H]1O
- inhibition [1]: 24%
- pEC50 [3]: < 5.10
- pKi [4]: 8.05
